Experimental data published in ChEMBL document CHEMBL1142885, “Evaluation of [11C]hemicholinium-15 and [18F]hemicholinium-15 as new potential PET tracers for the high-affinity choline uptake system in the heart” (Bioorg Med Chem, 2007).

How the values were obtained:
Conditions in all cases: in vivo
[1] = Biodistribution in Fisher rat urine at 1 to 3 mCi, iv after 20 mins; assay type: ADME, organism-based
How it was run: (§1)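 Fisher rats (200–300 g) given [¹¹C]HC-15 or [¹⁸F]HC-15 (1–3 mCi, sub-pharmacologic) by tail-vein iv injection under conscious restraint. Sacrificed by decapitation under halothane anesthesia at 20 min, tissues excised and weighed, decay-corrected radioactivity gamma-counted. Expressed as %ID and %ID/g; values are the average of four rats.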

[2] = Biodistribution in Fisher rat skeletal muscle s at 1 to 3 mCi, iv after 20 mins; assay type: ADME, organism-based, Muscle tissue; how it was run: as §1
[3] = system: Solar plexus; assay: Biodistribution in Fisher rat solar plexus at 1 to 3 mCi, iv after 20 mins; assay type: ADME, organism-based; how it was run: as §1
[4] = Biodistribution in Fisher rat atrioventricular node at 1 to 3 mCi, iv after 20 mins; assay type: ADME, organism-based; how it was run: as §1
[5] = Biodistribution in Fisher rat left ventricle at 1 to 3 mCi, iv after 20 mins; assay type: ADME, organism-based, Heart left ventricle; how it was run: as §1
[6] = Biodistribution in Fisher rat right ventricle at 1 to 3 mCi, iv after 20 mins; assay type: ADME, organism-based, Heart right ventricle; how it was run: as §1
[7] = system: Septum; assay: Biodistribution in Fisher rat septum at 1 to 3 mCi, iv after 20 mins; assay type: ADME, organism-based; how it was run: as §1
[8] = Biodistribution in Fisher rat right atrium at 1 to 3 mCi, iv after 20 mins; assay type: ADME, organism-based, Cardiac atrium; how it was run: as §1
[9] = Biodistribution in Fisher rat left atrium at 1 to 3 mCi, iv after 20 mins; assay type: ADME, organism-based, Cardiac atrium; how it was run: as §1
[10] = system: Blood; assay: Biodistribution in Fisher rat blood at 1 to 3 mCi, iv after 20 mins; assay type: ADME, organism-based; how it was run: as §1
[11] = system: Brain; assay: Biodistribution in Fisher rat brain at 1 to 3 mCi, iv after 20 mins; assay type: ADME, organism-based; how it was run: as §1
[12] = system: Lung; assay: Biodistribution in Fisher rat lung at 1 to 3 mCi, iv after 20 mins; assay type: ADME, organism-based; how it was run: as §1
[13] = system: Liver; assay: Biodistribution in Fisher rat liver at 1 to 3 mCi, iv after 20 mins; assay type: ADME, organism-based; how it was run: as §1
[14] = system: Kidney; assay: Biodistribution in Fisher rat kidney at 1 to 3 mCi, iv after 20 mins; assay type: ADME, organism-based; how it was run: as §1

Row | Drug uptake [1] | Drug uptake [2] | Drug uptake [3] | Drug uptake [4] | Drug uptake [5] | Drug uptake [6] | Drug uptake [7] | Drug uptake [8] | Drug uptake [9] | Drug uptake [10] | Drug uptake [11] | Drug uptake [12] | Drug uptake [13] | Drug uptake [14] | Structure (SMILES)
1 | 31.835 % ID/g | 0.091 % ID/g | 0.938 % ID/g | 1.083 % ID/g | 0.859 % ID/g | 1.316 % ID/g | 0.01 % ID/g | 0.488 % ID/g | 0.526 % ID/g | 0.181 % ID/g | 0.022 % ID/g | 1.302 % ID/g | 6.284 % ID/g | 3.618 % ID/g | C[N+]1([11CH3])CCOC(O)(c2ccccc2)C1.O=S(=O)([O-])C(F)(F)F (stereo not drawn)
2 | 17.434 % ID/g | 0.145 % ID/g | 0.744 % ID/g | 0.793 % ID/g | 1.28 % ID/g | 0.037 % ID/g | 1.557 % ID/g | 0.756 % ID/g | 0.796 % ID/g | 0.201 % ID/g | 0.046 % ID/g | 3.423 % ID/g | 4.378 % ID/g | 11.651 % ID/g | C[N+]1(C[18F])CCOC(O)(c2ccccc2)C1.O=S(=O)([O-])C(F)(F)F (stereo not drawn)
